In the library only some 2.1% were active in any assay of this set; here they are far more common.
aSyn 5UTR inh = 5' untranslated region of α-synuclein, MLPCN primary screen | alpha-synuclein 5'UTR reporter, inhibitor activity | inhibition, % (tested at 7.5 µM) | hit rate 0.82% among 300,000 | AID 1813; in the data active = inhibition above about 60%;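 note: H4 neuroglioblastoma cells stably carrying SNCA 5'UTR luciferase fusion; 0% = DMSO wells and 100% = positive control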
PAX8 inh HTS = lowers PAX8-driven luciferase in RMG-I cells; hit rate 1.2% among 360,000; RMG-I TPO-luciferase reporter, SteadyGlo, 24 h; AID 652154; inhibition, % at 12.6 µM;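 active = mean replicate inhibition at least 60% with every replicate also reaching 60%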;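 note: luciferase light reporting Pax8 driven TPO promoter activity; plate controls were median of neutral control wells for no effect and mitoxantrone controls for full effect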
FN deposit inh = fibronectin deposition inhibition; inhibition, % at 12.6 µM; AID 743247; hit rate 0.086% among 350,000; AH1F fibroblasts, Alexa488-fibronectin deposition fluorescence, overnight;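 active = mean inhibition across replicates of 30% or more, regardless of how many single replicates reach that level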;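 note: positive control wells lacked labelled fibronectin entirely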
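Material: AH1F fibroblast monolayer depositing Alexa488-labelled fibronectin into matrix / Amount: 10000 AH1F cells per well / Signal: fluorescence 485/525 nm / Medium: DMEM, 2% serum / Compound: single dose, pinned / Incubation: 1 h cell adhesion before compound, then overnight fibronectin incubation / Reagent: Alexa488-FN, 24 nM final / Read-out: inhibition of fibronectin deposition signal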
EWS-Fli inh = EWS/Fli transcriptional activity inhibition. hit rate 0.67% among 350,000. AID 651661. A673 NR0B1-luciferase reporter, viability-normalised. inhibition, % at 12.6 µM;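 active = mean inhibition of at least 50% after viability correction, with every replicate also passing that limit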;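 note: firefly luciferase signal divided by Alamar Blue viability fluorescence both relative to DMSO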
EBV LMP1 NFkB = inhibitors of Epstein-Barr LMP1-induced NF-kappaB reporter. LMP1-induced NF-kappaB luciferase reporter cells, luminescence. inhibition, % at 12.5 µM. hit rate 0.69% among 350,000; in the data active = inhibition above about 41%;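 note: 0% = neutral control wells and 100% = reference inhibitor control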
Shn3 inh set2 = inhibitors of Schnurri-3 3'UTR reporter in osteoblasts; hit rate 0.52% among 360,000; inhibition, % at 12.5 µM; Clone20 osteoblast Shn3 3'UTR firefly luciferase, 24 h;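 active = mean inhibition of at least 75% with every replicate also reaching 75%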;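 note: 0% = median of neutral control wells and 100% = pilot-screen positive control compound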
Active calls of the source: *; ? = inconclusive; . = no result shown.

SMILES | aSyn 5UTR inh | PAX8 inh HTS | FN deposit inh | EWS-Fli inh | EBV LMP1 NFkB | Shn3 inh set2
C[C@@H]1CN([C@H](C)CO)C(=O)c2cc(NC(=O)Cc3ccccc3)ccc2O[C@@H](C)CCCCO[C@@H]1CN(C)C(=O)Nc1cccc2ccccc12 | . | 64* | . | -8 | . | .
Oc1c(Cl)cc(CN2CCOCC2)c2cccnc12 | . | 103* | . | 37 | 7 | 90*
COc1ccc(-n2ncc3c(N4CCN(c5cccc(C)c5C)CC4)ncnc32)cc1 | 41 | 0 | 2 | -2 | -2 | 16
C/C(Cl)=C\Cn1c(O)c(N=NC(N)=S)c2ccccc21 | 46 | 3 | -8 | 57* | 18 | 11
C/C=C/c1ccc2c(c1)O[C@@H](CN(C)C(=O)C1CCC1)[C@@H](C)CN([C@@H](C)CO)S2(=O)=O | . | . | . | -3 | . | .
CCOc1ccc(-c2ccc(SC)nn2)cc1 | 76* | 75* | . | 79* | 59* | 68
N#C[C@@H]1[C@H](c2ccc(C#Cc3ccccc3F)cc2)[C@@H](CO)N1C(=O)C1CCCC1 | . | . | -14 | 2 | . | .
CN1CCN(C(=O)C2=C[C@@H](C(C)(C)C)C[C@@H](OCc3ccc(CO)cc3)O2)CC1 | 12 | -3 | -2 | 3 | 55* | -18
CC(C)CC#Cc1ccc([C@H]2[C@H](CO)N3C(=O)CN(S(=O)(=O)c4ccccc4)C[C@@H]23)cc1 | . | . | . | 9 | . | .
O=[N+]([O-])c1ccc(N2CCN(Cc3ccccc3)CC2)c2c1no[n+]2[O-] | . | 99* | . | 49 | -43 | 77
O=S1(=O)C=C(Sc2nc3cc(Cl)ccc3o2)c2ccccc21 | 55 | . | . | . | -9 | 100*
Cc1ccc(N=c2ssnc2Cl)cc1 | 46 | -19 | -7 | . | -3 | 88*
COc1ccc(-n2nnnc2SCC(=O)NC2CC2)cc1 | . | 75* | -2 | 4 | 0 | 3
COc1cc(OC)c(OC)cc1/C=N/NC(=O)c1cc(-c2cccn2C)n[nH]1 | 7 | 10 | -2 | . | -5 | 1
CCCOc1ccc(C(=O)NNC(=S)NC(=O)c2ccccc2)cc1 | 80* | 2 | 3 | 0 | 19 | 33
COC(=O)Cn1c(=O)c(C(=O)CCl)c(N)n(Cc2ccccc2)c1=O | -11 | 63* | -1 | ? | -9 | .
C[C@@H]1CN([C@@H](C)CO)C(=O)c2cc(NC(=O)CCC(F)(F)F)ccc2O[C@@H](C)CCCCO[C@H]1CN(C)C(=O)CCCN(C)C | . | -9 | . | -14 | . | .
C[C@@H]1CCCCO[C@H](CN(C)Cc2ccncc2)[C@H](C)CN([C@H](C)CO)C(=O)c2cc(NC(=O)Nc3ccc(F)cc3)ccc2O1 | . | -5 | 6 | 8 | . | .
CCNC(=O)[C@@H]1[C@@H](CO)[C@@H]2Cn3c(ccc(-c4cccnc4)c3=O)[C@H]1N2Cc1ccccc1 | . | -9 | . | 9 | . | .
COc1ccc(N2Cc3ccccc3C2=O)cc1 | -10 | -52 | 8 | -6 | 81* | -7
CO[C@H]1CN(C)C(=O)c2cc(NC(=O)c3ccc(Oc4ccccc4)cc3)ccc2OC[C@@H](C)NC[C@@H]1C | . | 3 | 18 | 14 | . | .
COc1ccc(S(=O)(=O)N(C)C[C@@H]2Oc3c(NS(=O)(=O)c4ccc(Cl)cc4)cccc3C(=O)N([C@H](C)CO)C[C@H]2C)cc1 | . | -9 | 3 | -5 | . | .
O=C(N/N=C/c1cc(Br)ccc1O)c1ccncc1 | 1 | 35 | -5 | 41 | -2 | 81
C(=N\N1CCN(Cc2ccccc2)CC1)/c1ccc(-c2ccccc2)cc1 | -10 | -25 | -4 | -8 | 11 | 89*
CCCOc1c(OC)cccc1C1CC(=O)Nc2cc3c(cc21)OCCO3 (stereo unspecified) | -10 | . | . | . | -11 | 16

High-throughput results: PubChem, Broad Institute
